Rows were chosen to be rich in hits. Some 1.9% of all compounds tested hit in one or more screens of this group.
Efflux pump mplx – inhibitors of Candida efflux pumps in yeast, primary screen, S. cerevisiae, Nile Red, multiplex | S. cerevisiae Candida pump triplex | inhibition, % at 10 µM | 330,000 tested, 0.44% active | AID 485275, 2010;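 active = plate passing quality check with inhibition over a set limit, or well fluorescence over plate mean plus 4 SD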;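 also: Nile Red retained in pooled yeast measured as flow cytometry median fluorescence; 0% = buffer negative control and 100% = Enniatin B positive control; higher means more Nile Red kept so more efflux inhibition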
FGF22 binding – binders of human FGF22 protein, primary screen, FGF22 synaptogenesis inhibitor project, biophysical, thermal shift, single point; Fibroblast growth factor 22 (Homo sapiens), Q9HCT0; recombinant FGF22 thermal shift, SYPRO orange fluorescence; percent of sucrose octasulfate shift, DMSO zero; activity (Tm shift, normalised), % at 9.99 µM; 340,000 tested, 1.5% active; AID 651658, 2012;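 active = mean Tm shift, scaled 0 neutral to 100 positive control, at about 1.3% or above, every replicate too, limit read from the data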
Target sequence (Q9HCT0 whole entry, looked up): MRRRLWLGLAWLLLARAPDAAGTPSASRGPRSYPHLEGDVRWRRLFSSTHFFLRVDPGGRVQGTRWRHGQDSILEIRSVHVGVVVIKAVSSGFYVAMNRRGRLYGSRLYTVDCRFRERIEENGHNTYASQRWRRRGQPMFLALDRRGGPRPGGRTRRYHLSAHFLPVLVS
ASAP1 GAP inh – inhibitors of human ASAP1 ArfGAP activity, primary screen, biochemical, fluorescence polarization | ASAP1-stimulated ARF1 GTP hydrolysis, GDP FP detection | inhibition, % at 16.5 µM | 360,000 tested, 0.19% active; in the data active = inhibition above about 25%;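 also: 0% = vehicle with enzyme and substrate and 100% = no enzyme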
Target sequence (Q9ULH1 325-724 limits assumed): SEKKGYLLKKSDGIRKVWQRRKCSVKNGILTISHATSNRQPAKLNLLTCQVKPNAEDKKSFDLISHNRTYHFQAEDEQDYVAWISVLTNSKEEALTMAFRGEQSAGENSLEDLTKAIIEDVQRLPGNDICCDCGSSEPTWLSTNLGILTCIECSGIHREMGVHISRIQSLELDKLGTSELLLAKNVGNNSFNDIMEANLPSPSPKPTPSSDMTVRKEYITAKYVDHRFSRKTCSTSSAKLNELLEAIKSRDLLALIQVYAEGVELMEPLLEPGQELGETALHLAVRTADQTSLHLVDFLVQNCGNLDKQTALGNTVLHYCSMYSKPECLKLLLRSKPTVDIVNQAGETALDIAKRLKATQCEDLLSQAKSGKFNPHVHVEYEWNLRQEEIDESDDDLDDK
Rtt109 HAT inh – inhibitors of C. albicans Rtt109/Vps75 HAT, primary screen, biochemical, ThioGlo CoA-SH fluorescence, plate reader; Histone acetyltransferase RTT109 (Candida albicans (strain SC5314 / ATCC MYA-2876)), …; purified Rtt109/Vps75, 4 h; inhibition, % at 34.9 µM; 330,000 tested, 0.16% active; AID 540336, 2011;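 active = inhibition of at least 50% in every replicate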
ARFGAP1 inhibitor – inhibitors of rat ARFGAP1 GAP activity, primary screen, biochemical, fluorescence polarization, GDP tracer | 360,000 tested, 0.26% active | AID 651572, 2012 | ADP-ribosylation factor GTPase-activating protein 1 (Rattus norvegicus), Q62848 | Arfgap1-stimulated ARF1 GTP hydrolysis, GDP FP detection | inhibition, % at 16.5 µM;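 active = inhibition above a per-plate limit, mean inhibition of low control wells plus 3 SD, cut at about 25% in these data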;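 also: 0% = DMSO wells with enzyme and 100% = wells lacking Arfgap1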
Target sequence (Q62848 1-136 limits assumed): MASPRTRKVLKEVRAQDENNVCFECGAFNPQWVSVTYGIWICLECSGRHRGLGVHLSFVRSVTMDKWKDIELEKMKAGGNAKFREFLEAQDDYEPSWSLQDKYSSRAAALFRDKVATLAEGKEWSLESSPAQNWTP
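Material – truncated rat Arfgap1 GAP domain · Buffer or medium – HEPES-based buffer, pH 7.5 · Reagent – human ARF1(Δ1-17)-GTP substrate · Dosing – 16.5 µM single point, 1.26% DMSO · Schedule – GTP hydrolysis reaction 2 h at 25 °C · Technique – GDP detection by fluorescence polarization · Benchmarks – No-Arfgap1 wells (100%) versus DMSO full-reaction wells (0%) · Repeats – single replicate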
Cmpd fluor yeast – compound fluorescence in yeast efflux pump counter-screen | AID 588517 | shares compounds with Efflux pump mplx | S. cerevisiae AD/pABC3, flow cytometry | fluorescence ratio to DMSO, % at 10 µM | 1,700 tested, 4% active;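 active = fluorescence ratio to DMSO above its plate's cutoff, the plate mean ratio plus 5 SD, cut at about 210% in these data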;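 also: unstained yeast with no Nile Red so the signal is compound autofluorescence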
CaMdr1 efflux inh – inhibitors of Candida albicans Mdr1 efflux, confirmation, flow cytometry, singleplex, Cherry Pick1 set; S. cerevisiae AD/CaMDR1, Nile Red efflux; inhibition, % at 10 µM; shares compounds with Efflux pump mplx; 1,700 tested, 1% active; in the data active = inhibition above about 26%;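 also: 0% = DMSO vehicle and 100% = reference inhibitor; higher means more Nile Red retained so more efflux inhibition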
Cdr2 pump inh – inhibitors of Candida albicans Cdr2 efflux pump, confirmation, S. cerevisiae AD/CaCDR2, flow cytometry, cherry pick 1, singleplex; shares compounds with Efflux pump mplx; Nile Red retention; Nile Red retention ratio vs DMSO, % at 10 µM; 1,700 tested, 4% active; AID 588520, 2011; in the data active = Nile Red retention ratio vs DMSO above about 190%;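 also: higher ratio means more blocking of Cdr2 efflux of the dye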
Cdr1 pump inh – inhibitors of Candida albicans Cdr1 efflux pump, confirmation, S. cerevisiae AD/CaCDR1, flow cytometry, cherry pick 1, singleplex; shares compounds with Efflux pump mplx; Nile Red efflux; inhibition, % at 10 µM; 1,700 tested, 1% active; AID 588522, 2011;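 active = inhibition above the screen-wide mean plus twice its standard deviation, cut at about 32% in these data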
Numbers without * were called inactive; / = no result given.

SMILES | Efflux pump mplx | FGF22 binding | ASAP1 GAP inh | Rtt109 HAT inh | ARFGAP1 inhibitor | Cmpd fluor yeast | CaMdr1 efflux inh | Cdr2 pump inh | Cdr1 pump inh
COc1ccc(C(C(=O)NC(C)(C)C)N(Cc2ccco2)C(=O)CCC(=O)Nc2cc(C)on2)cc1 (stereo unspecified) | 0 | / | 2 | 19 | 9 | 102 | 0 | 107 | 0
CCC1Nc2ncnc(N3CCN(c4ccccn4)CC3)c2N(Cc2ccc(Br)cc2)C1=O (stereo unspecified) | 0 | 0 | -10 | 5 | 4 | 112 | 0 | 121 | 0
COc1cc(/C=C(\C#N)c2ccccn2)ccc1OCc1ccc(Cl)cc1 | 6.7* | / | 21 | 4 | -1 | 97 | 0 | 112 | 0
O=C(NC[C@@H]1N[C@@H](CO)[C@H]1c1ccccc1)C1CCCC1 | / | 0 | / | / | / | / | / | / | /
O=C([C@H]1[C@H](CO)[C@H]2Cn3c(cccc3=O)[C@H]2N1Cc1cocn1)N1CCC(Cc2ccccc2)CC1 | / | 0 | / | / | / | / | / | / | /
Cn1c(N2CCN(C(c3ccccc3)c3ccccc3)CC2)nc2ccccc21 | 0.5* | 0 | 4 | 11 | 0 | 99 | 0 | 104 | 0
N#C/C(=C\c1ccccn1)c1nc2ccccc2s1 | 1.6* | 0 | 9 | 3 | 12 | 160 | 0 | 247* | 1
C[C@@H]1CN([C@@H](C)CO)C(=O)c2cc(NC(=O)CCC(F)(F)F)ccc2O[C@@H](C)CCCCO[C@H]1CN(C)S(=O)(=O)c1ccccc1 | / | 0 | / | / | / | / | / | / | /
CCOc1ccc(-c2nnc3n2N=C(c2ccc(OC)cc2)CS3)cc1 | 0 | / | 1 | 6 | 10 | / | / | / | /
O=C(COc1ccc(F)cc1)Nc1nnc(C2CC2)s1 | 0 | 0 | 23 | -7 | 5 | 106 | 0 | 116 | 0
Cc1ccccc1NC1=C(Cl)C(=O)N(C2CCCCC2)C1=O | 0 | / | -2 | -4 | 11 | / | / | / | /
COC(=O)NCc1ccc(S(=O)(=O)N2CCOCC2)cc1 | 0.5* | / | 8 | -4 | 11 | 95 | 0 | 106 | 0
O=C(CN1CCN(c2ccccc2)CC1)Nc1ccncc1 | 0 | 0 | 5 | 0 | -10 | / | / | / | /
COc1ccc(C2/C(=C(/O)c3ccc(C)cc3)C(=O)C(=O)N2CC2CCCO2)cc1OC (stereo unspecified) | 0 | 0 | 3 | -6 | -2 | / | / | / | /
Cc1ccc(C)c(N2CCN(C(=O)CN3C(=O)c4ccccc4C3=O)CC2)c1 | 0 | / | 2 | -3 | -6 | / | / | / | /
CC(C)(C)c1ccc(OCCOc2ccc(C(C)(C)C)cc2NC=O)c(NC=O)c1 | 0.6* | 0 | 1 | -5 | 16 | 108 | 0 | 108 | 0
CC(Oc1ccc([N+](=O)[O-])cc1Cl)C(=O)Nc1ccc(C(N)=O)cc1 (stereo unspecified) | 2.3* | 0 | -10 | 1 | 5 | 103 | 0 | 91 | 0
CCOC(=O)c1ccccc1NC(=O)c1cn(-c2ccc(OC)cc2)c(=O)c2ccccc12 | 15* | / | -1 | 0 | 9 | 94 | 0 | 101 | 0
C=C(C)C(=O)N1CC2(CC(c3cccc(NC(=O)COc4ccc(Cl)cc4)c3)=NO2)C[C@@H]1C(N)=O (stereo partly specified) | 0 | 0 | 0 | -8 | 12 | / | / | / | /
NS(=O)(=O)c1ccc(CCNC(=O)CSc2ccc([N+](=O)[O-])cc2)cc1 | 0 | 0 | 11 | -5 | -2 | / | / | / | /
O=c1[nH]c(C2CCN(S(=O)(=O)c3ccc4c(c3)OCCO4)CC2)nc2c1nnn2Cc1ccc(F)cc1 | 2 | 0 | 2 | -3 | 8 | 94 | 0 | 102 | 0
Cc1nn2c(N)c(-c3ccccc3)cnc2c1-c1ccc(Cl)cc1 | 0 | 0 | -6 | -2 | 2 | / | / | / | /
COC(=O)c1ccc(OCC(=O)N2CCCc3ccccc32)cc1 | 2.8* | 0 | 2 | 13 | 8 | 105 | 0 | 94 | 0
Cc1ccsc1C1CC(=O)Nc2ccccc2S1 (stereo unspecified) | 0 | 0 | -1 | -1 | 8 | 94 | 0 | 102 | 0
CN(C)c1ccc(/C=C/c2nc3ccccc3s2)cc1 | 0.6* | / | 10 | -1 | -5 | 98 | 0 | 116 | 0
SMILES | Efflux pump mplx | FGF22 binding | ASAP1 GAP inh | Rtt109 HAT inh | ARFGAP1 inhibitor | Cmpd fluor yeast | CaMdr1 efflux inh | Cdr2 pump inh | Cdr1 pump inh
O=C1c2cccnc2C(=O)N1CO | 0 | / | 4 | -1 | -1 | / | / | / | /
CC(=O)c1c(C)[nH]c(-c2ccccc2)c1C | 8.0* | 0 | 11 | 1 | -3 | 98 | 0 | 105 | 0
COc1cccc(-c2cccc(-c3nc(C(=O)N4CCN(C)CC4)cc4c3[C@@H](CCO)N(S(=O)C(C)(C)C)C4)c2)c1 (stereo partly specified) | / | 0 | / | / | / | / | / | / | /
Cc1ccc(NC2=CC(=O)C(=O)c3ccccc32)cc1 | 0 | / | 18 | 5 | 1 | / | / | / | /
CCC(=O)N1CCC2(CC1)Oc1ccc(Cl)cc1C(=O)C21CC(c2ccc(Cl)cc2)=NO1 (stereo unspecified) | 0 | 0 | 7 | 0 | 4 | 107 | 0 | 108 | 0
COC(=O)c1cc(OC)nc2c1c(=O)n(C)c(=O)n2C | 9.6* | / | -5 | 3 | 16 | 98 | 0 | 96 | 0
Cc1cc2nc3ccc(N(C)C)cc3nc2cc1N | 1.6* | 0 | -1 | 19 | -3 | 132 | 0 | 112 | 0
CCOC(=O)c1ccccc1NC(=O)c1cn(-c2ccc(C)c(C)c2)c(=O)c2ccccc12 | 0 | / | 2 | -15 | 6 | / | / | / | /
S=C(/N=c1/sccn1Cc1ccccc1)NC1CC1 | 1.3* | 0 | -1 | -2 | -3 | 101 | 0 | 106 | 0
O=C1NC(=S)S/C1=C\c1ccc(SCc2ccccc2)o1 | 4.5* | / | -8 | 10 | -23 | 121 | 0 | 187* | 0
COC(=O)C1=C(C)N(c2cc(C)cc(C)c2)/C(=C/c2ccc(O)cc2)C1=O | 0.7* | 0 | 0 | -1 | 6 | 114 | 0 | 101 | 0
Cc1ccc(C(=O)N2CCC3(CC2)Oc2ccc(Cl)cc2C(=O)C32CC(c3ccc(Cl)cc3)=NO2)s1 (stereo unspecified) | 0 | 0 | 3 | -6 | -4 | 98 | 0 | 112 | 0
Cn1c(=O)c(=O)n(C)c2cc(S(=O)(=O)N3CCc4ccccc43)ccc21 | 0.8* | / | -3 | -6 | 0 | 238 | 0 | 96 | 0
COc1cc(NC(=O)C(C)Oc2ccccc2)c(C(=O)O)cc1OC (stereo unspecified) | 0 | / | -14 | -8 | -9 | / | / | / | /

Assay outcomes (PubChem BioAssay)
